LYPLA1 inh – LYPLA1 inhibitors, primary screen, counter-screen for PME1 inhibitor project, biochemical, fluorescence polarization, FP-Rh probe ABPP; Acyl-protein thioesterase 1 (Homo sapiens), O75608; recombinant LYPLA1; inhibition, % at 5.9 µM; 320,000 tested, 0.16% active; AID 2174, 2009;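 active = inhibition above the mean of all tested compounds plus 3 SD, set per campaign, cut at about 14% in these data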;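 also: inhibitors block serine hydrolase probe labeling of LYPLA1 so polarization falls; 0% = enzyme with DMSO and 100% = wells lacking LYPLA1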
Target sequence (O75608 whole entry, looked up): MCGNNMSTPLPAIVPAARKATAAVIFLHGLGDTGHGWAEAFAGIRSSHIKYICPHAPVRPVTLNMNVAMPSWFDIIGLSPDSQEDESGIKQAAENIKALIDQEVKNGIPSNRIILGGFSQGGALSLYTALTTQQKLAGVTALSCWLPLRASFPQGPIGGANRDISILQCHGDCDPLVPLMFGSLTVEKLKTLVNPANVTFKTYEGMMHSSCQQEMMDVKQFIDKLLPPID
procasp7 counter – procaspase-7 activators, primary screen, counter-screen for procaspase-3 activator project, biochemical, absorbance, HTS, human | Caspase-7 (Homo sapiens), P55210 | recombinant procaspase-7, Ac-DEVD-pNA absorbance 405 nm; D23A/D198A/D206A triple mutant, cannot self-cleave; scale: DMSO 0, 5 µM enzyme 100 | activation, % at 8.5 µM | 330,000 tested, 0.093% active;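 active = percent activation above the screen-wide mean plus 3 SD, cut at about 25% in these data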
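Assay system: Uncleavable procaspase-7 mutant enzyme | Input: 2 µM procaspase-7 mutant as dispensed | Timing: 1 h compound preincubation, 2 h substrate cleavage, 25 °C | Repeats: One well per compound | Control set: DMSO wells as 0%, DMSO with 5 µM added PC-7 as 100% | Technique: Epi-absorbance of released pNA at 405 nm, two timepoints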
procasp3 activ – activators of human procaspase-3 D3A mutant, primary screen, biochemical, absorbance, PC-3 D3A mutant, single concentration | 330,000 tested, 0.11% active | recombinant procaspase-3 D3A, Ac-DEVD-pNA absorbance 405 nm | activation, % at 8.5 µM | Caspase-3 (Homo sapiens), P42574;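 active = activation above the mean of all tested compounds plus 3 SD, cut at about 21% in these data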;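 also: 0% = DMSO alone and 100% = DMSO wells spiked with extra 5 µM PC-3 D3A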
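material = Procaspase-3 D3A mutant | probe or stimulus = Ac-DEVD-pNA | compound = single dose, 8.5 µM nominal compound, 0.8% DMSO | timing = 1 h preincubation, 2 h reaction | measured by = 405 nm absorbance of p-nitroaniline, reads at 0 and 120 min | benchmarks = DMSO-only low control, 5 µM PC-3 D3A high control | repeats = singlicate, each compound tested once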
LYPLA2 inh – LYPLA2 inhibitors, primary screen, counter-screen for PME1 inhibitor project, biochemical, fluorescence polarization, FP-Rh probe ABPP; 320,000 tested, 0.38% active; recombinant LYPLA2; AID 2177, 2009; inhibition, % at 5.9 µM; Acyl-protein thioesterase 2 (Homo sapiens), O95372;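 active = inhibition above the screen-wide mean plus 3 SD, limit set per campaign, cut at about 26% in these data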;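 also: 0% = LYPLA2 with DMSO and 100% = wells lacking LYPLA2 enzyme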
Target sequence (O95372 whole entry, looked up): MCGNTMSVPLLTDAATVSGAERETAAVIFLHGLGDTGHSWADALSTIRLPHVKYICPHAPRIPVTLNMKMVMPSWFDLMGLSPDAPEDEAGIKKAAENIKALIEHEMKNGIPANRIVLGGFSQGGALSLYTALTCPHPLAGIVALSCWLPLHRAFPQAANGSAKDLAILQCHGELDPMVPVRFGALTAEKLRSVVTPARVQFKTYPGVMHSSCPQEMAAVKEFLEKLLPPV
PREPL inhibitor – PREPL enzyme inhibitors, primary screen, biochemical, fluorescence polarization; recombinant PREPL, fluorescence polarization activity-based probe; inhibition, % at 5.96 µM; 320,000 tested, 0.68% active;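 also: 0% = enzyme with DMSO and 100% = wells lacking enzyme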
PREPL inh cf – human PREPL enzyme inhibitors, confirmation, biochemical, fluorescence polarization; recombinant PREPL, fluorescence polarization activity probe; 2,000 tested, 67% active; AID 2803, 2010; inhibition, % at 5.96 µM; shares compounds with PREPL inhibitor;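 also: 0% = protein with DMSO and 100% = wells lacking protein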
An asterisk follows results filed as active; x = no result shown; ! = not confirmed by another sample. Hits are enriched below; roughly 1.1% of the tested compounds scored in any of these assays. Rule as the data show it, unless noted: active = inhibition above about 43%; inactive = the rest.

SMILES	LYPLA1 inh	procasp7 counter	procasp3 activ	LYPLA2 inh	PREPL inhibitor	PREPL inh cf
CNc1oc(-c2ccccc2Cl)nc1C#N	3.3	3.2	-4.5	0.5	-12.8	x
O=C(O/N=C\c1ccc(N2CCCCC2)c([N+](=O)[O-])c1)c1cccc(Cl)c1	3.8	10.2	0.3	15.0	15.8	x
COc1ccc(-c2cn[nH]c2-c2ccc(OCc3ccccc3)cc2O)cc1OC	-6.2	8.4	-0.9	2.3	49.4*	31.6
CN1C(=O)CC(C(=O)Nc2ccccc2F)SC1=Nc1ccc2c(c1)OCO2 (stereo not drawn)	0.5	0.0	-8.1	8.9	8.8	x
Cc1c(C(=O)N2CCN(Cc3ccc4c(c3)OCO4)CC2)sc2ncnc(N3CCN(c4ccccc4F)CC3)c12	-2.9	-1.9	1.1	5.1	48.0*	44.2*
C1CCC(c2nn3c(-c4n[nH]c5c4CCC5)nnc3s2)CC1	-2.0	3.4	2.4	1.3	-0.4	x
COc1ccc(NC(=O)CN(C)C(=O)C(C)N2C(=O)c3ccccc3C2=O)cc1 (stereo not drawn)	-2.7	8.4	3.1	-1.0	-2.4	x
O=C(C1CCN(S(=O)(=O)c2cccnc2)CC1)N1CCN(c2ccccc2Cl)CC1	3.3	2.6	2.7	7.5	3.8	x
O=C(c1cnn2c(C(F)F)cc(-c3ccccc3)nc12)N1CCOCC1	-1.8	3.0	5.3	0.1	60.8*	4.2
CCC1CCCCN1C(=O)c1ccc([N+](=O)[O-])o1 (stereo not drawn)	1.6	1.8	3.0	0.2	6.0	x
Cc1ccc2sc(N(CCCN(C)C)C(=O)c3ccc(S(=O)(=O)N(C)C4CCCCC4)cc3)nc2c1C	2.7	0.7	-1.7	1.1	52.5*	46.7*
CCN1C(=O)[C@H]2[C@@H](c3ccc(-c4ccc(Cl)c(Cl)c4)cc3)N[C@@](C)(C(=O)OC)[C@H]2C1=O	8.8	-1.0	7.8	21.5	45.5*	42.9
CCCCNc1nnc(SCC(=O)c2c(N)n(C3CC3)c(=O)[nH]c2=O)s1	x	-1.0	3.9	x	29.1	x
Clc1ccc(OCc2nn3c(C4CCCCC4)nnc3s2)cc1	-2.9	-9.1	-11.7	4.6	45.9*	32.5
CCc1ccc(NS(=O)(=O)c2cccc3nsnc23)cc1	-0.2	5.7	1.0	3.0	-0.2	x
Nc1ccc(N2CCN(C(=O)c3ccco3)CC2)cc1	2.0	-1.5	-1.4	8.2	62.8*	43.5*
Cc1ccc(-c2[nH]c3cc(C(=O)NCCCn4ccnc4)ccc3c(=O)c2O)cc1	-7.3	-4.0	4.8	-5.9	55.0*	30.5
CN(C)c1ccc(C(=O)N2CCN(C(=O)C3CCCO3)CC2)cc1 (stereo not drawn)	x	6.5	7.0	x	2.0	x
O=C(Cc1ccc(Cl)cc1)Nc1ccc(N2CCN(C(=O)c3ccco3)CC2)c(Cl)c1	-4.0	3.7	-3.7	-1.1	53.6*	47.4*
Fc1ccc(-n2cc(-c3ccccc3)c3c(N4CCOCC4)ncnc32)cc1	1.1	2.2	-2.0	1.8	17.4	x
CCOC(=O)c1sc(N/N=C/c2cc(Br)c(O)c(OC)c2)nc1C	6.4	-15.8	-47.6	8.7	44.0*	47.8*
C/C(=N\Nc1nc2ccccc2[nH]1)c1ccc2c(c1)OCO2	1.0	6.7	-3.2	-7.0	47.1*	44.1*
O=C(c1ccc(-c2ccccc2)cc1)c1ccccc1C(=O)N1CCOCC1	-0.5	-3.0	-1.8	5.8	45.7*	41.1
CCc1ccc(OC)c(S(=O)(=O)Nc2ccc(Cc3ccncc3)cc2)c1	1.2	-12.3	5.5	4.3	6.6	x
COc1ccc(CNC(=O)CS(=O)Cc2nc(-c3ccccc3C)oc2C)cc1 (stereo not drawn)	-0.6	1.3	-3.3	-0.4	-0.2	x
SMILES	LYPLA1 inh	procasp7 counter	procasp3 activ	LYPLA2 inh	PREPL inhibitor	PREPL inh cf
CC1CC(C)CN(C(=O)CCC(=O)Nc2nnc(C3CCCCC3)s2)C1 (stereo not drawn)	-3.4	-14.1	4.7	2.5	-3.8	x
CCCCCCCCCCC[N+](C)(C)CC/C=C1/c2ccccc2Sc2ccc(Cl)cc21	0.4	0.7	-7.1	8.5	45.0*	34.6
C(=N\n1cnnc1)/c1cccc(OCCOc2ccccc2)c1	5.3	9.3	-8.1	12.5	-5.6	x
Cn1c(=O)n(Cc2ccccc2Cl)c(=O)c2c1[nH]c(=S)n2C	1.3	-23.3	-27.2	3.6	3.6	x
O=C(NCc1ccco1)c1cc(Cl)nc(Cl)c1	-2.3	-2.6	-0.9	12.5	7.8	x
CCO[C@H]1OC(C(=O)N2CCN(Cc3ccc4c(c3)OCO4)CC2)=C[C@@H](c2cn(C(C)=O)c3ccccc23)[C@@H]1CCCO	1.2	5.8	2.8	7.5	16.4	x
COc1ccc(CNC(=O)c2ccc(N3CCC4(CC3)CC(c3ccc(Cl)cc3)=NO4)c([N+](=O)[O-])c2)cc1	-2.6	-8.5	-2.3	5.6	17.5	x
CCN(CC)CCn1c(=N)n(CC(O)c2ccc(OC)c(OC)c2)c2ccccc21 (stereo not drawn)	-4.5	-9.4	-5.6	1.8	44.3*	43.0
COc1ccc(NCc2nc3ccccc3n2CCOc2ccc(C)cc2)cc1	-7.2	1.0	1.7	6.9	62.5*	59.7*
CN(C)c1ccc(NC(=O)c2ccc(COc3cccc(Cl)c3)o2)cc1	-2.7	-7.4	-5.8	16.1	57.8*	46.9*
Cc1c(C(=O)N2CCN(c3ccccn3)CC2)sc2ncnc(N3CCN(c4ccccc4)CC3)c12	2.4	9.4	6.1	3.9	43.7*	28.5
COc1ccc(-[n+]2c(C)cc(/C=C3\Sc4ccccc4N3C)cc2C)cc1	2.7	-29.5	-31.2	7.7	69.7*	69.5*
COc1ccc(C(=O)c2coc3ccc(O)c(CN4CCCC4)c23)cc1	-2.7	13.7	-1.4	0.7	55.0*	54.3*
CCN1CCN(C(=O)c2sc3ncnc(N4CCc5ccccc5C4)c3c2C)CC1	-3.1	8.5	4.4	-2.0	-21.1	x
O=C1N/C(=C\c2ccsc2)C(=O)N1Cc1ccc(F)cc1	4.6	-2.2	2.7	-2.2	-14.8	x
Cc1cc(OCC(=O)Nc2ccc(N3CCN(C)CC3)cc2)ccc1Cl	-0.5	9.2	-0.5	9.8	70.4*	55.8*
Cc1c(C(=O)N2C[C@@H](C)O[C@@H](C)C2)oc2c(F)cccc12	4.6	-13.4	5.8	7.7	18.3	x
Cc1ccc(Nc2nc(N)nc(CSC(=S)N3CCN(c4ccccc4)CC3)n2)cc1	-10.8	-1.1	0.4	-2.5	63.9*	33.9
CCc1ccccc1NC(=O)CN1CCN(C(=O)c2cccc(-n3cnnn3)c2)CC1	-2.2	-0.9	4.2	-1.9	64.7*	6.5

Assay outcomes (PubChem)
